From PubChem
Only some compounds are listed: those with a hit (about 11% of all), similar ones and a draw of the others.
M1 antag: M1 muscarinic receptor (rat) antagonism; B-score at 10 µM; P08482; hit rate 3.4% among 64,000; CHO-M1 cells, Fluo-4 calcium, ACh EC80 antagonist mode; hits give low values; AID 628;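 active = calcium fluorescence response, raw or row-and-column corrected B-score, differing from the plate sample mean either way at a set confidence level, mostly lower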
M1 agonist: M1 muscarinic receptor agonism; CHO-M1 cells, Fluo-4 calcium fluorescence, agonist mode; hits give high values; hit rate 3% among 64,000; B-score at 10 µM;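 active = fluorescence rise, raw or as B-score row- and column-corrected plate score, outside the 99.7% band of its plate's samples, either direction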
D1 allo mod: allosteric modulators of human D1 dopamine receptor; B-score at 10 µM; HEK293 D1, CRE-luciferase, dopamine EC30 potentiation; actives deviate in either direction; P21728; hit rate 5.9% among 58,000;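 active = luminescence count or its row- and column-corrected plate score outside the 99.7% band of the plate's sample wells, on either side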
S1P3 agonist: activates the human S1P3 receptor. S1P3 NFAT-BLA reporter cells, agonism, FRET ratio; relative to 1 µM S1P, basal subtracted. activation, % at 4.5 µM. hit rate 0.1% among 60,000;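 active = activation above the screen-wide mean plus 3 SD, cut at about 4.5% in these data, passing the limit was not always enough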
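Benchmarks: high control 1 µM S1P / System: stable CHO line with human S1P3, Gα16, NFAT-BLA reporter / Dosing: single compound concentration, 4.5 µM final / Timing: 4 h compound at 37 °C, 2 h substrate at RT / Measured by: FRET β-lactamase substrate fluorescence, excitation 405 nm, 460/535 nm emission ratio, background-subtracted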
S1P1 ag-PAM: S1P1 (human) agonism or agonism potentiation; P21453; S1P1 CRE-bla cells, forskolin, beta-lactamase FRET, potentiator mode; S1P1 agonist co-added at EC20, 2 nM; 100% = saturating reference agonist, 0% = basal; activation, % at 9.5 µM; hit rate 0.57% among 56,000; AID 449;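 active = activation above a cutoff set at the mean activation of all tested compounds plus 3 SD, cut at about 54% in these data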;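 also: forskolin at 4 µM as EC80 and the EC20 agonist is SEW2871; 100% = SEW2871 at its EC100 plus forskolin at EC80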
Target sequence (P21453 whole entry, looked up): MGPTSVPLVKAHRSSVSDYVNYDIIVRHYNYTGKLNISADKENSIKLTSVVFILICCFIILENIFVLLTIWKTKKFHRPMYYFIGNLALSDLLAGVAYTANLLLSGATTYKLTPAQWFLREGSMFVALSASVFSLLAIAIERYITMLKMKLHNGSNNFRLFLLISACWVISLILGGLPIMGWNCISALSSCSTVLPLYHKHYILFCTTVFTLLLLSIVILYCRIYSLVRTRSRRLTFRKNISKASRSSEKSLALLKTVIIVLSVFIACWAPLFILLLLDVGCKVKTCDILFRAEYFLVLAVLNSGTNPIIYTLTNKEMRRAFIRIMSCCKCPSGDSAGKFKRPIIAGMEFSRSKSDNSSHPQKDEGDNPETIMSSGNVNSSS
Starred values were filed as active, the others as inactive; nt = not tested or not shown.

SMILES	M1 antag	M1 agonist	D1 allo mod	S1P3 agonist	S1P1 ag-PAM
COc1cccc(CNn2cnnc2)c1OCc1ccc(F)cc1	0.339	-0.508	-4.88*	0.1	4.4
CN1CCN(CCCNC(=O)C2CCN(c3nnc(-n4cccc4)s3)CC2)CC1	-0.897	0.00275	nt	0.2	-2.1
COc1ccc(C2=C(O)C(C)N(c3ccccc3)C2=N)cc1OC (centres undefined)	-0.59	-0.319	-3.54*	0.5	13.7
Cc1cc2nc(NC3=NCN(CCN4CCOCC4)CN3)nc(C)c2cc1C	-5.65*	0.638	-0.0259	-0.4	4.9
COc1ccc(NC(=O)CSc2nc(-c3ccncc3)nn2CC(=O)N2CCCC2)cc1	-1.14	-1.78	nt	-0.4	-21.9
O=C(c1ccccc1)C(CCC(CN1CCOCC1)C(=O)c1ccccc1)CN1CCOCC1 (centres undefined)	-0.0782	-0.28	nt	-4.7	92.6*
O=C(O)CCCc1nc2ccccc2s1	0.185	-0.883	-1.14	-0.2	-14.0
CC(C)(C)C(=O)Cn1c(=N)n(Cc2ccccc2)c2ccccc21	-0.474	-1.43	-3.29*	-1.1	-7.0
CCOC(=O)N1CCC(Nc2c(N3CCN(c4cccc(C(F)(F)F)c4)CC3)c(=O)c2=O)CC1	1.12	0.491	-0.00102	1.3	-29.0
COc1ccccc1Nc1nc(N)nc(CSc2ncccn2)n1	0.695	0.469	1.27	-0.5	-31.9
C=C(C)C1CCC(C)=C1COC(=O)Nc1ccccc1 (centres undefined)	-0.024	0.0429	-1.04	-0.4	-27.5
Cc1c(Cl)cccc1NC(=O)c1cc(C2CC2)on1	-0.0769	-0.0648	0.248	-0.7	23.2
O=c1cc(O)nc2n1CCCS2	0.106	0.663	-0.249	0.5	0.0
C=CCn1c(SCC(=O)c2cccs2)nc2sc(CC)cc2c1=O	0.267	-0.185	1.06	-2.1	93.4*
O=C(O)CCCC(=O)Nc1ccc(Br)cc1C(=O)O	0.172	-0.114	0.573	0.0	0.6
O=C(c1cc2ccccc2o1)N1CCN=C1SCc1cccnc1	-0.102	-0.871	-1.81*	-0.1	9.9
CCOc1ccc(Nc2c3c(nc4ncnn24)CC(C)CC3)cc1 (centres undefined)	2.43*	1.2	0.291	-0.5	14.1
Cc1cccc(-n2ncc3c(Nc4ccc(F)cc4)ncnc32)c1	0.0012	0.85	nt	0.0	1.2
CCCCS(=O)(=O)/C=C\C=C/S(=O)(=O)CCCC	0.46	0.264	-2.4*	nt	nt
Cn1c(Cn2c(=O)sc3ccccc32)nnc1SCC(=O)NCCc1ccccc1	-0.331	0.619	-0.609	-0.6	1.4
CCCOc1ccc(-c2nnc(-c3ccco3)o2)cc1	-0.11	0.522	-4.7*	0.6	46.3
O=C1NC(=S)S/C1=C1\Sc2ccccc2N1CCCS(=O)(=O)O	0.05	-1.54	-2.87*	1.3	-7.5
CCOc1ccc(C2/C(=C(/O)c3ccc(Cl)cc3)C(=O)C(=O)N2CCCN(C)C)cc1OC (centres undefined)	0.016	0.61	0.31	0.6	-2.9
COCCNc1oc(-c2ccc(Cl)cc2)nc1C#N	-0.343	-0.198	0.622	-2.6	1.2
CCSC1=C(C#N)C(c2cccc(O)c2)CC(=O)N1 (centres undefined)	0.284	0.393	-0.00458	0.0	-9.8
SMILES	M1 antag	M1 agonist	D1 allo mod	S1P3 agonist	S1P1 ag-PAM
CCOC(=O)c1sc2nc(-c3ccco3)c3c(c2c1N)CC(C)(C)OC3	0.0798	-1.35	4.04*	-1.7	2.4
COc1ccc(NC(=O)CSc2nnc(Cc3cccn3C)n2CCc2ccccc2)cc1OC	0.544	0.816	-1.07	4.7	-34.1
COc1ccc(N2C(=O)CCC(C(C)=O)=C2C)cc1	-0.189	-0.719	0.417	-1.4	-4.6
Cn1c(C(=O)Nc2ccc3c(c2)OCCO3)cc2sccc21	-0.543	0.554	-2.67*	0.2	15.2
COc1ccc(-n2c(=S)[nH]c3cc(C(=O)NCc4ccco4)ccc3c2=O)cc1OC	-0.378	1.4	-0.167	-0.3	38.6
CCCS(=O)(=O)N1CCCC(C(=O)NCCc2ccc(OC)c(OC)c2)C1 (centres undefined)	0.135	-0.00337	-0.0169	-1.2	-23.5
Cc1ccc(C(c2nnnn2CC2CCCO2)N2CCN(c3cccc(C)c3C)CC2)cc1 (centres undefined)	0.0783	0.695	-0.891	0.0	2.5
CC(CN1CCCC(C(N)=O)C1)c1ccccc1 (centres undefined)	-0.587	0.079	-3.43*	-2.2	11.8
Cn1ccnc1SCc1cn2cc(Br)ccc2n1	-0.211	0.419	-4.67*	nt	nt
COc1ccc(Cn2c(C)nc3c(c2=O)c2nc4ccccc4nc2n3Cc2ccco2)cc1	0.189	-0.834	7.64*	-0.2	-28.4
C#Cc1ccc(C(=O)Nc2cc(C(N)=O)ccc2N2CCOCC2)cc1	0.0747	-1.38	0.0314	-1.7	2.8
Cc1cc2oc(=O)cc(CN3CCCCC3C)c2c(C)c1Cl (centres undefined)	0.941	-0.466	0.112	-1.3	-10.9
CCOC(=O)c1sc2nc(NC(=O)C3CCCCC3)sc2c1C	-0.745	1.68	0.929	-1.6	73.5*
CCCCCCn1c(N2CCC(C)CC2)nc2c1c(=O)[nH]c(=O)n2C	-0.403	-1.45	17.9*	-0.4	4.3
COc1ccccc1OCc1ccc(C(=O)Nc2ccncc2)o1	-0.402	0.018	0.0947	-1.6	22.3
COc1cc2nc(NCCN3CCOCC3)n3nc(-c4ccccc4)nc3c2cc1OC	-1.7	-0.56	1.28	-0.3	-7.4
c1ccc(Cc2nc(-c3ccccn3)no2)cc1	-0.29	-0.186	-0.35	-1.2	-18.3
Cc1cc(C)n(-c2nc(NCC(C)O)c3c4c(sc3n2)CCCC4)n1 (centres undefined)	-0.673	0.0135	0.902	29.4*	-84.6
CCOc1ccc(-n2ccnc2SCC(=O)NCc2ccc3c(c2)OCO3)cc1	-0.701	1.31	0.167	-0.7	8.6
c1ccc(-c2cn3c4c(sc3n2)CCCC4)cc1	0.0999	-0.114	-9.94*	-0.9	22.2
Cc1c(NC(=O)c2ccc3c(c2)OCO3)c(=O)n(-c2ccccc2)n1C	0.454	0.438	nt	nt	nt
O=C(NC1CCCCCC1)c1cc2n(n1)C(C(F)(F)F)CC(c1ccco1)N2 (centres undefined)	0.0953	0.00583	0.459	0.0	-5.9
CCC(C)n1c(C)nc2c(c1=O)c1nc3ccccc3nc1n2-c1ccc2c(c1)OCCO2 (centres undefined)	-0.346	-0.657	-5.27*	-0.5	-4.4
O=C(Cc1ccccc1)N1CCN(C(=O)c2cccs2)CC1	0.15	-1.02	0.441	0.6	-5.5
Cc1csc(SCC(=O)c2cc(C)n(Cc3cccs3)c2C)n1	-1.29	0.475	-5.22*	-0.4	86.3*
SMILES	M1 antag	M1 agonist	D1 allo mod	S1P3 agonist	S1P1 ag-PAM
Cc1cc(C)c2c3c(c(-c4ccccc4)n2n1)c(=O)n(C)c(=O)n3C	-0.27	0.741	5.56*	-0.1	-26.0
COc1ccc(C(=O)NC(=O)Nc2cc(C)ccn2)cc1	0.974	0.139	-5.98*	-0.6	-9.2
Cn1nc(CC(=O)Nc2ccc(N3CCN(C(=O)OC(C)(C)C)CC3)cc2)c2ccccc2c1=O	-1.85	3.83	-0.236	-2.1	84.4*
COCCN(C(=O)C1CC1)c1nnc(-c2cccc(C)c2)s1	-0.103	0.61	-0.303	-0.4	43.1
CCN(CC)C(=O)CSc1nc2ccccc2c(=O)n1CCC(=O)NCc1ccc(F)cc1	-0.246	-0.254	-0.00141	-0.2	23.6
Cn1ncc2c1ncn1c(-c3ccccc3Cl)nnc21	1.29	0.53	nt	-0.5	18.6
